Reference: PMC10160980 (Proceedings of the National Academy of Sciences of the …, 2023)

How the values were obtained:
GIV–Gαi3 binding = GIV–Gαi3 binding (Rattus norvegicus, UniProt P08753); settings: cell-free systems; cited from earlier work
[1] = tested on: endogenous β-adrenergic receptors (cAMP via Gαs); assay: Luminescence-based cAMP; type: cell-based, human; settings: 100 μM; isoproterenol 100 nM; HEK293T
Method in brief: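 HEK293T cells expressing the Glosensor luminescent cAMP sensor plus α2A-AR or GABA_BR were pretreated with test compound (100 μM) or DMSO. They were then stimulated with isoproterenol (100 nM), with or without prestimulation by brimonidine (1 μM) or GABA (100 μM). Luminescence was recorded. Mean ± SEM, N ≥ 3; ANOVA.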

MDA-MB-231 cells [2] = type: cell-based, human
[3] = tested on: Akt activation upon stimulation of the GPCR CXCR4 in MDA-MB-231 cells; assay: SDF-1α-stimulated Akt activation; type: cell-based, human; settings: SDF-1α 100 ng/mL, 10 min; IGGi-11me 100 μM; PTX 100 ng/mL
MCF-10A cells [4] = assay: Cell viability assay, MCF-10A; type: cell-based, human; settings: 100 μM, 24 h
Method in brief: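 Single-concentration viability screen at 100 μM in MCF-10A cells, run alongside MDA-MB-231 and MCF-7. Values are the mean of N = 3.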

GIV binding to Gαi3 = GIV binding to Gαi3 (Rattus norvegicus, UniProt P08753); assay: Fluorescence polarization
[5] = tested on: Akt phosphorylation at S473 in HeLa cells; assay: EGF-stimulated Akt activation; type: cell-based, human; settings: EGF 50 nM, 5 min
Method in brief: (§1)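 Cells were preincubated with a range of test compound concentrations, then stimulated with EGF for 5 min (1.6 nM for MDA-MB-231, 50 nM for HeLa). Cells were then lysed and Akt activation was read by immunoblotting.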

[6] = tested on: GIV-depleted (shGIV) MDA-MB-231 cells; assay: Tumor cell migration, GIV-depleted MDA-MB-231; type: cell-based, human; settings: 100 μM
Method in brief: (§2)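 GIV-depleted (shGIV) and matched control (shControl) cells were run side by side in a modified Boyden-chamber assay of chemotactic migration toward FBS with test compound. Results are mean ± SEM (N ≥ 3).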

[7] = tested on: Akt phosphorylation at S473 in MDA-MB-231 cells; assay: EGF-stimulated Akt activation; type: cell-based, human
Method in brief: as §1

Stability in plasma = type: in vitro ADME; settings: preliminary results
MDA-MB-231 cells (CXCR4) = assay: SDF-1α mediated cell migration, MDA-MB-231; type: cell-based, human; settings: SDF-1α as chemoattractant; up to 100 μM
MCF-10A cells [8] = assay: Matrigel cultures, MCF-10A; type: cell-based, human; settings: 100 μM
Hs578T cells = assay: Tumor cell migration, Hs578T; type: cell-based, human; settings: 1-100 μM
Method in brief: (§3)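 Chemotactic migration toward FBS was measured in a modified Boyden chamber across a range of test compound concentrations. IC50 was derived from the concentration–response data. Results are mean ± SEM (N ≥ 3).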

MDA-MB-231 cells [9] = assay: Growth of pretreated MDA-MB-231 cells on plastic dishes; type: cell-based, human; settings: cells treated overnight with 100 μM
MDA-MB-231 cells [10] = assay: Matrigel cultures, MDA-MB-231; type: cell-based, human; settings: 100 μM for 2 days, culture 7 days
[11] = tested on: Akt activation in GIV-depleted cells (shGIV); assay: EGF-stimulated Akt activation in GIV-depleted cells; type: cell-based, human; settings: 100 μM
Method in brief: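 GIV-depleted (shGIV) and control (shControl) cells were handled the same way: preincubation with test compound, EGF stimulation for 5 min, lysis, then immunoblotting for Akt activation.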

[12] = Hydrolytic processing of IGGi-11me by cytosolic fraction of MDA-MB-231 cells; type: in vitro ADME, human; settings: 2 hours, 37 °C
[13] = tested on: GIV-depleted (shGIV) HeLa cells; assay: Tumor cell migration, GIV-depleted HeLa; type: cell-based, human
Method in brief: as §2

MDA-MB-231 cells [14] = assay: Cell viability assay; type: cell-based, human; settings: up to 100 μM, 24 h
Method in brief: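 Cell viability was measured after 24 h incubation with test compound at indicated concentrations. IC50 was derived from the concentration-response data. Mean ± SEM, N ≥ 3.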

BT-549 cells = assay: Tumor cell migration, BT-549; type: cell-based, human; settings: 1-100 μM
Method in brief: as §3

GIV binding to Gαi3, sequence (P08753 whole entry): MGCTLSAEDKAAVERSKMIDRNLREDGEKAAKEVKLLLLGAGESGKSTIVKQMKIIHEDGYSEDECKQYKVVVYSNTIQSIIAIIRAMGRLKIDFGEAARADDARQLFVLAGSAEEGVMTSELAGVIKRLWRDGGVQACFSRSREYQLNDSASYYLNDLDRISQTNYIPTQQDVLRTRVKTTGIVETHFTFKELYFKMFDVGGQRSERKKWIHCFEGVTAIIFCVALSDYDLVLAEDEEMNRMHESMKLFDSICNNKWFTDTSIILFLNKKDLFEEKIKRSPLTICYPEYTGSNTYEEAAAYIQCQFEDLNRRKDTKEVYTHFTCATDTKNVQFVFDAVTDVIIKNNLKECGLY
GIV–Gαi3 binding, sequence (P08753 whole entry): as above

O=C(Nc1cccc(C(=O)Nc2ccc(S(=O)(=O)O)c3cc(S(=O)(=O)O)cc(S(=O)(=O)O)c23)c1)Nc1cccc(C(=O)Nc2ccc(S(=O)(=O)O)c3cc(S(=O)(=O)O)cc(S(=O)(=O)O)c23)c1 [NF023]
disruption of the GIV–Gαi interaction (GIV–Gαi3 binding): disrupts the GIV–Gαi interaction

COC(=O)CCCN(C)S(=O)(=O)c1ccc2c(c1)Cc1cc(S(=O)(=O)N(C)CCCC(=O)OC)ccc1-2 [IGGi-11me]
cAMP response to isoproterenol in the absence of Gi-mediated regulation [1]: had no effect
inhibition of MDA-MB-231 cell migration, dose dependence (MDA-MB-231 cells [2]; FBS as chemoattractant, 1-100 μM, preincubation): efficiently reduced their ability to migrate
potency on migration of MDA-MB-231 relative to MCF-7 (MDA-MB-231 cells [2]; GIV^High vs GIV^Low): approximately four times more potent
SDF-1α-stimulated Akt activation, MDA-MB-231 [3]: does not block Akt activation
viability of MCF-10A cells (MCF-10A cells [4]): did not affect the viability
potency as inhibitor of GIV–Gαi3 binding relative to IGGi-11, FP (GIV binding to Gαi3): lower potency compared to IGGi-11
EGF-stimulated phosphorylation of Akt at S473, HeLa [5]: reduced, in a dose-dependent manner, the phosphorylation of Akt at S473
cell migration of GIV-depleted MDA-MB-231 cells [6]: had no effect on MDA-MB-231 cell migration upon GIV depletion
EGF-stimulated phosphorylation of Akt at S473, MDA-MB-231 ([7]; EGF 1.6 nM, 5 min, PTX 100 ng/mL): reduced, in a dose-dependent manner, the phosphorylation of Akt at S473
total amount of GIV or Gαi ([7]; immunoblot): did not change the total amount of GIV or Gαi
stability in plasma (Stability in plasma): rapidly degraded in plasma
MDA-MB-231 cell migration toward SDF-1α (MDA-MB-231 cells (CXCR4)): did not affect MDA-MB-231 cell migration
growth of MCF-10A cells in Matrigel cultures (MCF-10A cells [8]): did not affect the growth of nontransformed MCF-10A breast cells in Matrigel cultures
inhibition of Hs578T cell migration (Hs578T cells): potency similar to that seen for MDA-MB-231 cells
growth of pretreated MDA-MB-231 cells on plastic dishes (MDA-MB-231 cells [9]): had no effect
growth of MDA-MB-231 cells in Matrigel cultures (MDA-MB-231 cells [10]): overall reduction of cell growth
EGF-stimulated Akt activation in GIV-depleted cells [11]: failed to further reduce Akt activation in GIV-depleted cells
conversion to IGGi-11 by cellular esterases [12]: converted to IGGi-11 by esterases present in the cytosol of MDA-MB-231 cells
cell migration of GIV-depleted HeLa cells [13]: inhibition of tumor cell migration is lost upon depletion of GIV
viability of MDA-MB-231 cells (MDA-MB-231 cells [14]): did not affect the viability
inhibition of BT-549 cell migration (BT-549 cells): potency similar to that seen for MDA-MB-231 cells
